The values that follow come from ChEMBL document CHEMBL5614410, “Design, Synthesis, and Evaluation of p53Y220C Acetylation Targeting Chimeras (AceTACs)” (J Med Chem, 2024).

Experiment [1] has as its system CREB-binding protein/Histone acetyltransferase p300/Cellular tumor antigen p53 (Homo sapiens), P04637+Q09472+Q92793 [Y220C]. Description: AceTAC activity at FLAG-tagged p53Y220C mutant (unknown origin) expressed in human NCI-H1299 cells expressing p300/CBP assessed as increase in p53 acetylation at lysine 382 residue at 10 uM incubated for 24 hrs by western blot analysis relative to control. It counts as cell-based. The method in brief: (§1)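 NCI-H1299 (p53Y220C) cells were treated at 0.1–10 μM (0.1, 0.3, 1, 3 or 10 μM) for 24 h. Lysates were Western blotted for p53 and p53K382ac, with vinculin as loading control. p53K382ac was normalised to total p53Y220C and quantified from two or three independent experiments.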
(In western blotting, separated proteins are transferred to a membrane and probed.)

The test system of experiment [2] is NCI-H1299. Put plainly: Antiproliferative activity against human NCI-H1299 cells expressing p53Y220C mutant assessed as reduction in cell viability incubated for 3 days by WST-8 assay. The format is functional. Particulars: NCI-H1299, 72 h, time 3 day. The method in brief: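 NCI-H1299 p53Y220C cells were exposed to compound over a concentration range for 72 h, in some runs after 72 h of control or p300 siRNA, before the viability read-out. Values are mean ± SD of three independent experiments.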
(In general: Tetrazolium assays rely on reduction of a dye to a coloured formazan, in cell work by metabolically active cells.)

Experiment [3] concerns CREB-binding protein/Histone acetyltransferase p300/Cellular tumor antigen p53 (Homo sapiens), P04637+Q09472+Q92793 [Y220C]. Description: AceTAC activity at FLAG-tagged p53Y220C mutant (unknown origin ) expressed in human NCI-H1299 cells expressing p300/CBP assessed as increase in p53 acetylation at lysine 382 residue at 1 uM incubated for 24 hrs by western blot analysis. It counts as cell-based. The method in brief:
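NCI-H1299 cells stably expressing p53Y220C, treated 24 h at 1 or 10 μM. Lysates were Western blotted for total p53 and p53 K382ac, with vinculin as loading control. Blots are representative of at least two independent experiments.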

Experiment [4] concerns Cellular tumor antigen p53 (Homo sapiens), P04637 [Y220C]. Put plainly: Stabilization of p53Y220C mutant (unknown origin) assessed as increase in melting temperature by […]. (In general: Isothermal titration calorimetry measures the heat released or taken up as one component is titrated into another.)
For experiment [5] the test system is unchanged. Description: Induction of p53Y220C mutant acetylation in human NUGC-3 cells expressing p300/CBP assessed as increase in p53 acetylation at lysine 382 residue at 1 to 10 uM incubated for 24 hrs by western blot analysis. The format is cell-based. Conditions: dose 1-10 µM. The method in brief: (§2)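 BxPC3 or NUGC-3 cells, which endogenously carry p53Y220C, were dosed at 1, 3 or 10 μM (or DMSO) for 24 h. Lysates were immunoblotted for p53 and p53 K382ac, with vinculin loading control. Blots are representative of two independent experiments.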

Experiment [6] relates to NUGC-3. Description: Antiproliferative activity against human NUGC-3 cells harboring p53Y220C mutant assessed as inhibition of cell growth incubated for 72 hrs by WST-8 assay. The format is functional. The method in brief:
(§3)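 BxPC3 or NUGC-3 cells were treated with DMSO or compound over a concentration range for 72 h before the viability read-out. Values are mean ± SD of technical triplicates from three biological experiments.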

Experiment [7] deals with NCI-H1299. Put plainly: Antiproliferative activity against p53-null human NCI-H1299 cells assessed as reduction in cell viability at 0.47 to 15 uM incubated for 3 days by WST-8 assay. The format is functional, cell-based. Particulars: dose 0.47-15 µM, time 3.0 day. The method in brief: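 p53-null NCI-H1299 cells were exposed to compound across the concentration series for 72 h before the viability read-out. Data are mean ± SD from three independent experiments.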

The subject of experiment [8] is Cellular tumor antigen p53 (Homo sapiens), P04637 [Y220C]. Description: Induction of p53Y220C mutant acetylation in human BXPC-3 cells expressing p300/CBP assessed as increase in p53 acetylation at lysine 382 residue at 1 to 10 uM incubated for 24 hrs by western blot analysis. It counts as cell-based. Particulars: dose 1-10 µM. The method in brief:
as §2

Experiment [9] relates to BXPC-3. Description: Antiproliferative activity against human BXPC-3 cells harboring p53Y220C mutant assessed as inhibition of cell growth incubated for 72 hrs by WST-8 assay. The format is functional. The method in brief: as §3
Experiment [10] deals with CREB-binding protein/Histone acetyltransferase p300/Cellular tumor antigen p53 (Homo sapiens), P04637+Q09472+Q92793 [Y220C]. Description: AceTAC activity at FLAG-tagged p53Y220C mutant (unknown origin) expressed in human NCI-H1299 cells expressing p300/CBP assessed as fold increase in p53 acetylation at lysine 382 residue at 10 uM incubated for 24 hrs by western blot analysis relative to control. The format is cell-based. The method in brief: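 NCI-H1299 (p53Y220C) cells were exposed to 1, 3 and 10 μM for 24 h, then Western blotted. The K382ac signal was normalized to total p53Y220C and quantified from two independent experiments (±SD), relative to DMSO.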

In experiment [11] the target is CREB-binding protein/Histone acetyltransferase p300/Cellular tumor antigen p53 (Homo sapiens, UniProt P04637+Q09472+Q92793, Y220C). Description: AceTAC activity at FLAG-tagged p53Y220C mutant (unknown origin) expressed in human NCI-H1299 cells expressing p300/CBP assessed as increase in p53 acetylation at lysine 382 residue incubated for 24 hrs by western blot analysis. It counts as cell-based. The method in brief:
as §1

Experiment [12] has as its system CREB-binding protein/Histone acetyltransferase p300/Cellular tumor antigen p53 (Homo sapiens), P04637+Q09472+Q92793 [Y220C]. Put plainly: AceTAC activity at FLAG-tagged p53Y220C mutant (unknown origin) expressed in human NCI-H1299 cells expressing p300/CBP assessed as stabilization of protein by measuring increase in aggregation temperature at 100 uM incubated for 1 hr at 32 to 50 degC by CETSA analysis. The format is cell-based. The method in brief:
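For CETSA, NCI-H1299 (p53Y220C) stable cells were treated with DMSO or 100 μM compound for 1 h, then heated at 32 to 50 °C. Soluble p53 was detected by Western blot. Representative of at least two independent experiments.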

Each structure is given as a SMILES string. pEC50: −log10 of the molar value. Active and inactive are the calls of the source. No cut-off for these calls is given here.

As usually defined, the GI50 is the concentration that inhibits growth by half. For `CCn1c2ccc(CNCC(=O)NCCOc3ccc(CCc4nc5cc(-c6c(C)noc6C)ccc5n4CCN4CCOCC4)cc3F)cc2c2ccc(-c3cc(C)cs3)cc21`, the Activity in experiment [1] turned out to be 60%. Further, the concentration for 50% growth inhibition (GI50) in experiment [2] was found to be 18 µM.
In the case of `CCn1c2ccc(CNCCOCCOCCC(=O)NCCOc3ccc(CCc4nc5cc(-c6c(C)noc6C)ccc5n4CCN4CCOCC4)cc3F)cc2c2ccc(-c3cc(C)cs3)cc21`, the outcome in experiment [3] was Active. In addition, in experiment [1], the Activity was 205%. Besides, the GI50 in experiment [2] was found to be 4 µM.
Take `CCn1c2ccc(CNCCC(=O)NCCOc3ccc(CCc4nc5cc(-c6c(C)noc6C)ccc5n4CCN4CCOCC4)cc3F)cc2c2ccc(-c3cc(C)cs3)cc21`: the Activity in [1] was 70%. For the same compound, the 50% growth inhibitory concentration (GI50) in [2] worked out at 13 µM.
For the compound `CCn1c2ccc(CNCCCCCCCCC(=O)NCCOc3ccc(CCc4nc5cc(-c6c(C)noc6C)ccc5n4CCN4CCOCC4)cc3F)cc2c2ccc(-c3cc(C)cs3)cc21`, the outcome in experiment [3] was Active. Further, in experiment [1], the Activity is 103%. The GI50 in experiment [2] stood at 5 µM.
As usually defined, the ΔTm is the shift of the melting midpoint relative to a reference. Take `CCn1c2ccccc2c2cc(CNC)ccc21`: the ΔTm in [4] came out at 1 °C.
Regarding `CCn1c2ccc(CNCCCCC(=O)NCCOc3ccc(CCc4nc5cc(-c6c(C)noc6C)ccc5n4CCN4CCOCC4)cc3F)cc2c2ccc(-c3cc(C)cs3)cc21`, in [3], the outcome was Active. The Activity in [1] turned out to be 202%. Also, in experiment [2], the GI50 amounted to 4 µM.
`COc1ccc(CCc2nc3cc(-c4c(C)noc4C)ccc3n2CCN2CCOCC2)cc1F`: the result in [5], in [6], in experiment [7], in experiment [8] and in experiment [9] was inactive.
As usually defined, the pEC50 is −log10 of the EC50, conventionally taken in molar units. `CCn1c2ccc(CNCCOCCOCCOCCn3cc(COc4ccc(CCc5nc6cc(-c7c(C)noc7C)ccc6n5CCN5CCOCC5)cc4F)nn3)cc2c2ccc(-c3cc(C)cs3)cc21`: in experiment [10], the fold change (FC) was 4. For the same compound, the pEC50 in experiment [11] is 5.73. Also, the shift in melting temperature (ΔTm) in [12] was found to be 4 °C.
